{
  "source": "ChEMBL document CHEMBL4393678",
  "about": "“Novel Tetrahydroquinazolinamines as Selective Histamine 3 Receptor Antagonists for the Treatment of Obesity” (J Med Chem, 2019)",
  "key": {"[1]": {"assay": "Cmax in C57BL/6J mouse serum assessed as 4-(2-Amino-8-methyl-5,6,7,8-tetrahydroquinazolin-4-yl)phenol level at 20 mg/kg, po by LC-MS/MS analysis", "assay_type": "ADME, organism-based", "design": "dose 20 mg/kg, route oral", "conditions": "in vivo", "method_in_brief": "(§1)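 Male C57BL/6J mice (6-8 weeks, 20 ± 5 g) fasted overnight (12-16 h) got a single 20 mg/kg oral dose as 2.5 mg/mL suspension in 1% w/v gum acacia; n=5 per time point. Serum and brain (PBS homogenate 1:6 w/v) sampled up to 24 h. Parent and demethylated metabolite quantified by LC-MS/MS after liquid-liquid extraction (C18, MRM, phenacetin internal standard; linear 0.25-200 ng/mL). Two-compartment open model fit.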"}, "[2]": {"biological_target": "D(1B) dopamine receptor (Homo sapiens) (UniProt P21918)", "sequence (P21918 whole entry)": "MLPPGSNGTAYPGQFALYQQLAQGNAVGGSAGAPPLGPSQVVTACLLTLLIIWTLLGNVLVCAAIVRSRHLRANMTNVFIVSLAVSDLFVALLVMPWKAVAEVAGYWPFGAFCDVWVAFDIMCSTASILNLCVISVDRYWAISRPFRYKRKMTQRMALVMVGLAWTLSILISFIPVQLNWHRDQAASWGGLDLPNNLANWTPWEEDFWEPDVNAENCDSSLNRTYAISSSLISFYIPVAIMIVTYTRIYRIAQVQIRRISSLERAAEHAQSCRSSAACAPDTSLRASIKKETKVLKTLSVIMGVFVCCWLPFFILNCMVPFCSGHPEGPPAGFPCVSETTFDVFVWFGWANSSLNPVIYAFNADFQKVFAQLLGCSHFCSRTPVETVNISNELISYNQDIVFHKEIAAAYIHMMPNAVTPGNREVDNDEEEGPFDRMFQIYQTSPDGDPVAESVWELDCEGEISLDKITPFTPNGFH", "assay": "Antagonist activity at Gs-coupled D5 receptor (unknown origin) expressed in HEK293T cells assessed as reduction in histamine-induced inhibition of forskolin-stimulated cAMP accumulation preincubated for 10 to 15 followed by histamine addition for 10 mins and subsequent forskolin-stimulation by Glo-sensor assay", "assay_type": "functional, cell-based"}, "[3]": {"assay": "fCmax in C57BL/6J mouse brain by equilibrium dialysis method", "assay_type": "ADME, tissue-based", "method_in_brief": "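Unbound brain level derived from brain concentration after 20 mg/kg oral dose, multiplied by unbound fraction from brain-homogenate equilibrium dialysis; given at Cmax and at 4 h.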"}, "[4]": {"assay": "AUClast in C57BL/6J mouse serum assessed as 4-(2-Amino-8-methyl-5,6,7,8-tetrahydroquinazolin-4-yl)phenol level at 20 mg/kg, po by LC-MS/MS analysis", "assay_type": "ADME, organism-based", "design": "dose 20 mg/kg, time 0 - last, route oral", "conditions": "in vivo", "method_in_brief": "(§2)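 Male C57BL/6J mice, 6-8 weeks, 20 ± 5 g, fasted overnight (12-16 h), n = 5 per time point. Single 20 mg/kg oral dose given by feeding needle as a 2.5 mg/mL suspension in 1% w/v gum acacia and water. Serum and brain (homogenized 1:6 w/v in PBS) sampled up to 24 h. Liquid-liquid extraction, then LC-MS/MS in positive MRM mode with phenacetin as internal standard. Linear range 0.25-200 ng/mL. Non-compartmental and compartmental analysis.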"}, "Mus musculus [5]": {"test_system": "Mus musculus", "assay": "Anti-obesity activity in 16 hrs fasted db/db-induced obese C57BL/6J mouse model assessed as change in blood LDL level at 20 mg/kg, po measured after 6 weeks", "assay_type": "functional, organism-based"}, "Mus musculus [6]": {"test_system": "Mus musculus", "assay": "Anorexic effect in 12 hrs fasted db/db-induced obese C57BL/6J mouse model assessed as reduction in cumulative food intake at 10 mg/kg, po pretreated for 30 mins followed by food addition measured after 4 hrs", "assay_type": "functional, organism-based", "method_in_brief": "(§3)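 Mice starved 12 h (8:00 am to 8:00 pm) with water available, then housed singly. Compound given orally in 5% gum acacia in normal saline; vehicle group received the same. Cumulative food intake measured over 4 h of the night phase (9:00 pm to 1:00 am), starting 30 min after dosing. Antagonism arms: imitet 5 mg/kg i.p. 30 min before compound, or α-methyl-DL-histidine 20 mg/kg i.p. 2 h before.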"}, "[7]": {"assay": "AUClast in C57BL/6J mouse serum at 20 mg/kg, po by LC-MS/MS analysis", "assay_type": "ADME, organism-based", "design": "dose 20 mg/kg, route oral, time 0 - last", "method_in_brief": "as §2"}, "[8]": {"assay": "Tmax in C57BL/6J mouse serum assessed as 4-(2-Amino-8-methyl-5,6,7,8-tetrahydroquinazolin-4-yl)phenol level at 20 mg/kg, po by LC-MS/MS analysis", "assay_type": "ADME, organism-based", "conditions": "in vivo", "method_in_brief": "as §1"}, "Mus musculus [9]": {"test_system": "Mus musculus", "assay": "Anti-obesity activity in high fat diet-induced obese C57BL/6J mouse model assessed as reduction in body fat mass at 20 mg/kg, po measured after 6 weeks relative to control by NMR-based magnetic resonance imaging analysis", "assay_type": "functional", "design": "scale not given: the % may be the effect or the level left"}, "Mus musculus [10]": {"test_system": "Mus musculus", "assay": "Anti-obesity activity in high fat diet-induced obese C57BL/6J mouse model assessed as reduction in body weight at 10 mg/kg, po measured up to 39 days", "assay_type": "functional, organism-based"}, "[11]": {"biological_target": "D(1B) dopamine receptor (Homo sapiens) (UniProt P21918)", "assay": "Agonist activity at Gs-coupled D5 receptor (unknown origin) expressed in HEK293T cells assessed as inhibition of forskolin-stimulated cAMP accumulation preincubated for 10 to 15 followed by forskolin-stimulation by Glo-sensor assay", "assay_type": "functional, cell-based"}, "[12]": {"assay": "Ratio of fCmax in C57BL/6J mouse brain to IC50 for recombinant human Gi-coupled H3 receptor expressed in HEK293T cells assessed as reduction in histamine-induced inhibition of forskolin-stimulated cAMP accumulation", "assay_type": "cell-based", "method_in_brief": "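Fasted male C57BL/6J mice received a single oral dose of 20 mg/kg in gum acacia suspension. Brain Cmax came from LC-MS/MS of brain homogenate. Unbound brain fraction was measured by equilibrium dialysis of brain tissue homogenate. Unbound Cmax, converted to nM, was divided by the H3R antagonist IC50 from the GloSensor cAMP assay in transfected HEK293T cells.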"}, "[13]": {"assay": "Apparent clearance in C57BL/6J mouse serum at 20 mg/kg, po by LC-MS/MS analysis", "assay_type": "ADME, organism-based", "method_in_brief": "as §1"}, "[14]": {"biological_target": "T1, 5-hydroxytryptamine receptor 2C (Homo sapiens) (UniProt P28335)", "T1 sequence (whole entry)": "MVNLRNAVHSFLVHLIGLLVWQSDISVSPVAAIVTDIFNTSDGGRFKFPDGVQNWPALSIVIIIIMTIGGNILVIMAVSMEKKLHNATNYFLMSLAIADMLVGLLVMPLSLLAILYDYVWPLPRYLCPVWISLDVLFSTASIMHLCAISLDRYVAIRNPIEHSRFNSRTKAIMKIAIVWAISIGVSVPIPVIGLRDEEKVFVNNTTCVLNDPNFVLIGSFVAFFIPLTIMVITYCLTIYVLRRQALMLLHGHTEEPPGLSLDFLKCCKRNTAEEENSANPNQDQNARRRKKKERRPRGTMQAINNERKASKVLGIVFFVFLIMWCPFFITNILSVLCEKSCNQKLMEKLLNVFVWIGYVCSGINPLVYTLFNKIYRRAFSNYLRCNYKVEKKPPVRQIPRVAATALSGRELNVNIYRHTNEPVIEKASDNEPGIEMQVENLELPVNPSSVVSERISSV", "assay": "Antagonist activity at 5HT2CR (unknown origin) expressed in HEK293 cells harboring luc2P/NFAT-RE plasmid at 10 uM after 6 to 8 hrs by luciferase reporter gene assay", "assay_type": "cell-based", "method_in_brief": "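NFAT-RE luciferase assay in HEK293T cells transiently co-transfected with luc2P/NFAT-RE plasmid and receptor plasmid. Cells plated in DMEM and incubated overnight at 37 °C, 5% CO₂. Compounds and reference ligands applied for 6-8 h. Luciferase read after adding Bright-Glo substrate (1 mg/ml final).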"}, "[15]": {"assay": "Apparent volume of distribution in C57BL/6J mouse brain at 20 mg/kg, po by LC-MS/MS analysis", "assay_type": "ADME, organism-based", "method_in_brief": "as §1"}, "Mus musculus [16]": {"test_system": "Mus musculus", "assay": "Anti-obesity activity in high fat diet-induced obese C57BL/6J mouse model assessed as change in LDL level at 10 to 20 mg/kg, po measured after 6 weeks", "assay_type": "functional, organism-based", "method_in_brief": "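At the end of treatment (six weeks HFD, four weeks db/db), mice euthanized with avertin 350 mg/kg. Blood taken by cardiac puncture into 3.8% sodium citrate. Plasma separated at 4000 rpm and stored at -80 °C. TG, TC, HDLc and LDLc measured on a bio-analyzer.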"}, "Mus musculus [17]": {"test_system": "Mus musculus", "assay": "Anti-obesity activity in 16 hrs fasted db/db-induced obese C57BL/6J mouse model assessed as change in blood total cholesterol level at 20 mg/kg, po measured after 6 weeks", "assay_type": "functional, organism-based"}, "Mus musculus [18]": {"test_system": "Mus musculus", "assay": "Anorexic effect in high fat diet-induced obese C57BL/6J mouse model assessed as reduction in cumulative food intake at 20 mg/kg, po pretreated for 30 mins followed by food addition measured after 4 hrs relative to control", "assay_type": "functional", "design": "scale not given: the % may be the effect or the level left", "method_in_brief": "as §3"}},
  "note": "Activity calls are given as the source filed them. No cut-off for these calls is given here.",
  "data": [
    {"smiles": "COc1ccc(-c2nc(N)nc3c2CCCC3C)cc1", "note": "(racemic)", "values": [
      {"measurement": "Cmax", "setting": "[1]", "result": 3333.3, "unit": "ng/mL"},
      {"measurement": "inhibition", "setting": "[2]", "result": "inactive"},
      {"measurement": "fCmax", "setting": "[3]", "result": 334.7, "unit": "nM"},
      {"measurement": "AUClast", "setting": "[4]", "result": 1646.9, "unit": "ng·h/mL"},
      {"measurement": "Activity", "setting": "Mus musculus [5]", "result": "inactive"},
      {"measurement": "Activity", "setting": "Mus musculus [6]", "result": "inactive"},
      {"measurement": "AUC(0-t)", "setting": "[7]", "result": 1920, "unit": "ng·h/mL"},
      {"measurement": "Tmax", "setting": "[8]", "result": 15, "unit": "min"},
      {"measurement": "Activity", "setting": "Mus musculus [9]", "result": 27.1, "unit": "%"},
      {"measurement": "Activity", "setting": "Mus musculus [10]", "result": "inactive"},
      {"measurement": "INH", "setting": "[11]", "result": "> 10", "unit": "µM"},
      {"measurement": "Ratio", "setting": "[12]", "result": 8.3},
      {"measurement": "CL/F", "setting": "[13]", "result": 172, "unit": "mL/min/kg"},
      {"measurement": "inhibition", "setting": "[14]", "result": "inactive"},
      {"measurement": "Vd/F", "setting": "[15]", "result": 28.3, "unit": "L/kg"},
      {"measurement": "Activity", "setting": "Mus musculus [16]", "result": "inactive"},
      {"measurement": "Activity", "setting": "Mus musculus [17]", "result": "inactive"},
      {"measurement": "Activity", "setting": "Mus musculus [18]", "result": 28, "unit": "%"}
    ]}
  ]
}
